Source: PubChem BioAssay (several laboratories)
PABP FP inh = blocks human PABP binding to poly(A) RNA | P11940 | fluorescence polarization | calls only at 35 µM | hit rate 1% among 290,000 | AID 2014;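 note: calls also rest on retests at 20 µM and on dose response follow-up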
SUMO HTRF inh = blocks human SUMOylation mediated by UBC9; P63279; HTRF SUMOylation assay, SAE1/SAE2 + UBC9, in vitro; inhibition, % at 35 µM; hit rate 0.36% among 290,000; AID 2006; in the data active = inhibition above about 50%, passing the limit was not always enough; inconclusive = no clear call, values can overlap the other calls
Target sequence (P63279 whole entry, looked up): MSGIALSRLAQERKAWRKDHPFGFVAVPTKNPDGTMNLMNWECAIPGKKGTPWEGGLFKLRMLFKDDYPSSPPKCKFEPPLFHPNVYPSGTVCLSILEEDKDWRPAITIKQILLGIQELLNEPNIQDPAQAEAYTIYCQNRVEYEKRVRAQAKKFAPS
HCV core dimer = HCV core protein dimerization inhibition. TR-FRET GST/Flag-core106 dimerization, 1536-well. hit rate 0.33% among 300,000. inhibition, % at 5 µM. AID 1899;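 active = inhibition above the mean of all tested compounds plus 3 SD, set per screening campaign, cut at about 45% in these data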
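Test system: GST/Flag-tagged HCV core106 proteins; Medium: KF-containing HEPES buffer, pH 7.45, DTT, CHAPS, BSA; Times: compound-protein-antibody incubation 4 h at 22.5 °C; Detection: TR-FRET 671 and 617 nm emission; Benchmarks: wells lacking GST-core106 and wells with excess unlabelled core106.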
eIF4E-4G inh = inhibitors of eIF4E and eIF4G interaction in translation initiation | AID 782 | TR-FRET eIF4E-eIF4GI(517-606) binding, 2 h | inhibition, % at 21.7 µM | P63073+Q04637 | hit rate 0.37% among 220,000;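 active = inhibition above about 30%, limit read from the data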
eIF4H inh = inhibitors of RNA binding by human eIF4H; Q15056; eIF4H fluorescence polarization binding assay; inhibition, % at 35 µM; hit rate 0.94% among 290,000;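 note: calls also rest on retests at 20 µM and on dose response follow-up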
MLLE-PAM2 inh = inhibitors of microRNA-mediated deadenylation, human PABP1 MLLE binding; GST-MLLE / FITC-PAM2 fluorescence polarization; inhibition, % at 20 µM; hit rate 0.36% among 360,000; AID 588489; in the data active = inhibition above about 35%, passing the limit was not always enough
Each line names hits and unclear results; the compound was inactive in the other large screens; [ ] = dose if it differs, or a comment. Sampled rows, rich in hits. Any-hit rate of the full collection: about 1.8%. Unless noted, the rule behind the calls is not given here.

O=C(CSCc1ccc(Br)cc1)NCc1ccccn1	none
COC(=O)c1sc(=S)n(-c2cc(F)ccc2F)c1N	MLLE-PAM2 inh 40
COc1cccc(C(NC(C)=O)c2nc(-c3cccc(C(=O)O)c3)cs2)c1 (stereo not drawn)	none (no result: PABP FP inh, SUMO HTRF inh, HCV core dimer, eIF4E-4G inh, eIF4H inh)
NC(=O)c1ccsc1NC(=O)CCS(=O)(=O)c1ccc(Cl)cc1	none (no result: PABP FP inh, SUMO HTRF inh, HCV core dimer, eIF4E-4G inh, eIF4H inh)
Cc1ccc(C)c(S(=O)(=O)Nc2ccc3oc(C)c(C(=O)O)c3c2)c1	PABP FP inh active, eIF4H inh 87 (no result: eIF4E-4G inh)
COc1ccc2oc(=O)c(/C(C)=N/Nc3nc(-c4cc(C)ccc4C)cs3)cc2c1	HCV core dimer 56
CCOc1cccc2cc(-c3nnc(NCc4ccco4)s3)c(=O)oc12	SUMO HTRF inh 61
O=C(NC1CCCC1)c1cnc2n(c1=O)CCS2	eIF4E-4G inh 95[fluorescence artefact?]
CCCCNc1c(N)n(CC(C)C)c(=O)[nH]c1=O	none
COCC(=O)N1CCc2ccc(NC(=O)c3ccc(C(F)(F)F)cc3)cc2C1	none (no result: PABP FP inh, SUMO HTRF inh, eIF4E-4G inh, eIF4H inh)
CC1=C(C(=O)N2CCOCC2)CC(CC(=O)NCC2CCCCC2)C(=O)N1CCC1=CCCCC1 (stereo not drawn)	none (no result: PABP FP inh, SUMO HTRF inh, HCV core dimer, eIF4E-4G inh, eIF4H inh)
COc1cccc(NC(=O)COC(=O)CCC2CCCC2)c1	none (no result: PABP FP inh, SUMO HTRF inh, HCV core dimer, eIF4E-4G inh, eIF4H inh)
c1ccc(NC2=NCCCCS2)cc1	eIF4H inh 108
CNCc1ccccc1Sc1cc(O)ccc1O	eIF4E-4G inh 48[fluorescence artefact?], MLLE-PAM2 inh 45
COc1ccc2c(c1)Cc1sc(NC(=O)c3ccco3)nc1-2	none
O=C(CCN1C(=O)C2CC=CCC2C1=O)Nc1cc(C(F)(F)F)ccc1N1CCCC1 (stereo not drawn)	none (no result: PABP FP inh, SUMO HTRF inh, eIF4E-4G inh, eIF4H inh)
Cc1ccc(CNC(=O)/C(C#N)=C\c2ccc(N(C)C)cc2)cc1	SUMO HTRF inh 54 (no result: MLLE-PAM2 inh)
O=c1c2ccccc2[nH]c(=S)n1CCCN1CCC(Cc2ccccc2)CC1	none (no result: eIF4E-4G inh)
NS(=O)(=O)c1ccc(-c2ccc(/C=C3\C(=O)Nc4ccccc43)o2)cc1	none (no result: eIF4E-4G inh, MLLE-PAM2 inh)
Cc1ccc(-n2nc(-c3ccco3)cc2C(=O)O)cc1	PABP FP inh active, eIF4H inh 94
COc1cc(C2C3CN(C)CC=C3C(C#N)=C(N)C2(C#N)C#N)ccc1OC(C)C (stereo not drawn)	PABP FP inh inconclusive, eIF4H inh inconclusive
Cc1ccc(C(=O)NCCC(=O)N2CCCC2)cc1	none (no result: eIF4E-4G inh)
CC(=O)N1c2c(cc(Br)cc2S(=O)(=O)NCc2ccc3c(c2)OCO3)CC1C (stereo not drawn)	SUMO HTRF inh 92
c1ccc(CN2CCN(C3=Nc4cccc5cccc3c45)CC2)cc1	eIF4H inh 94 (no result: HCV core dimer)
Cc1ccc([C@@H]2C[C@H]3[C@@H](CN2S(=O)(=O)c2ccc(Cl)cc2)C(=O)C[C@@H](c2ccccc2)N3S(=O)(=O)c2ccc(C)cc2)cc1	none (no result: PABP FP inh, SUMO HTRF inh, HCV core dimer, eIF4E-4G inh, eIF4H inh)
COc1ccccc1N1CCN(C2CCCN(C(=O)CCC(C)=O)C2)CC1 (stereo not drawn)	none (no result: eIF4E-4G inh)
COC(=O)c1[nH]c2ccccc2c1NC(=O)/C=C/c1ccc2c(c1)OCO2	PABP FP inh active
CN(CC(=O)NCc1ccco1)C(=O)C1CC(=O)N(c2ccc3c(c2)OCCO3)C1 (stereo not drawn)	none (no result: PABP FP inh, SUMO HTRF inh, HCV core dimer, eIF4E-4G inh, eIF4H inh)
O=C(Nc1ccc2nc(-c3ccco3)c(-c3ccco3)nc2c1)N1CCCCCC1	SUMO HTRF inh 58, HCV core dimer 75 (no result: MLLE-PAM2 inh)
Nc1ccc2nc(-c3ccccc3)c(-c3ccccc3)nc2c1	eIF4H inh 70 (no result: eIF4E-4G inh)
COc1ccccc1NS(=O)(=O)c1ccc(NN=C2CCCC2)c([N+](=O)[O-])c1	eIF4E-4G inh 67[fluorescence artefact?]
Nc1ccc(Oc2ccc3nc(-c4ccccc4)c(-c4ccccc4)nc3c2)cc1	none (no result: MLLE-PAM2 inh)
S=C1NC2=C(CCCC2=C2SCCCS2)C(c2ccccc2)N1 (stereo not drawn)	HCV core dimer 48
CCC(CC)CC1CN2CCc3cc(OC)c(OC)cc3C2CC1(O)CC (stereo not drawn)	none (no result: PABP FP inh, SUMO HTRF inh, HCV core dimer, eIF4E-4G inh, eIF4H inh)
COc1ccc2c(c1)C1C=CCC1C(c1cc3c(cc1Br)OCO3)N2 (stereo not drawn)	eIF4H inh 70
CC(=O)c1c(C(=O)O)c2ccccc2[nH]c1=O	eIF4E-4G inh 92
N#Cc1sc2nc(-c3cccs3)cc(-c3ccc(F)cc3)c2c1N	none
Cc1onc(-c2c(F)cccc2Cl)c1C(=O)NC(=S)NC1CCS(=O)(=O)C1 (stereo not drawn)	MLLE-PAM2 inh 47
CCN(CC(=O)NCCN1CCOCC1)S(=O)(=O)c1ccc(F)cc1	none (no result: eIF4E-4G inh)
CCOC(=O)c1sc(=S)n(-c2cc(F)ccc2F)c1N	none
CCn1c(N)nc2c1c(=O)n(C)c(=O)n2C	none
CC(=O)N(C)c1ccc(NC(=S)Nc2cccc3ccccc23)cc1	SUMO HTRF inh 95
CCN(CC)CCn1c(SCC(=O)NCc2ccccc2)nc2c(sc3ccccc32)c1=O	PABP FP inh active, eIF4H inh 4.5
COc1ccc(NC(=O)CCN2CC(C)OC(C)C2)c(OC)c1 (stereo not drawn)	none
CC(=O)Nc1ccc(N=Cc2c(O)c(C(=O)Nc3ccccc3)cc3ccccc23)cc1	eIF4E-4G inh 30, eIF4H inh inconclusive (no result: MLLE-PAM2 inh)
Cc1sc2ncn(CC(=O)NCc3ccco3)c(=O)c2c1-c1ccc(F)cc1	none
O=C1CCC(=O)N1c1ccc(-c2nc3ccccc3s2)cc1	eIF4H inh 61
COc1ccc(NC(=O)CSc2nnc(-c3cccs3)n2-c2ccccc2)cc1	none
CCc1ccc(/C=C2\Oc3cc(OS(C)(=O)=O)ccc3C2=O)cc1	none
O=C(/C=C/c1ccco1)Nc1ccccc1N1CCCC1	none
C/C=C/c1ccc(OCCCNCC(C)O)c(OC)c1 (stereo not drawn)	none
CCOC(=O)c1sc(NC(=S)NC(=O)c2ccc(OC)cc2)nc1C	none (no result: eIF4E-4G inh)
O=C(CSc1nncc2ccccc12)N1CCOCC1	MLLE-PAM2 inh 42
CCCCC(CC)Cn1c(N)c(C#N)c2nc3ccccc3nc21 (stereo not drawn)	PABP FP inh active, eIF4H inh 68
CCCCN(C)S(=O)(=O)c1ccc(C(=O)Nc2nnc(C3=COCCO3)o2)cc1	none
O=c1c2ccccc2nc2n1CCC2	SUMO HTRF inh 73, eIF4E-4G inh 94
Cc1c(C(=O)O)cccc1-c1ccc(/C=N/n2cnnc2)o1	PABP FP inh active, eIF4H inh 53 (no result: eIF4E-4G inh)
COc1ccc(N=C2NC(=O)/C(=C\c3ccco3)S2)cc1	SUMO HTRF inh 62
C/C(Cn1nc([N+](=O)[O-])cc1C)=N\NC(=O)COc1c(Cl)cc(Cl)cc1Cl	none
O=C(NC(=S)Nc1cc(C(F)(F)F)ccc1N1CCOCC1)c1sc2ccccc2c1Cl	none
C/C=C/C=C/C(=O)N1CC2(CC(c3cccc(NC(=O)/C=C/C)c3)=NO2)C[C@@H]1C(N)=O (stereo partly drawn)	HCV core dimer 47
S=c1[nH]nc(-c2ccc(Cl)cc2)n1/N=C/c1cccs1	eIF4E-4G inh 95
CCOC(=O)c1ccc(N2N=C(C)/C(=C/C=C/c3ccco3)C2=O)cc1	PABP FP inh active, eIF4H inh inconclusive
